Data set [1] is described as follows: Solubility of the compound. The class given is physicochemical.
A short description of data set [2]: Intrinsic clearance in rat liver microsomes at 1 uM measured up to 30 mins in presence of NADPH by HPLC analysis. The class given is ADME, microsome. The settings on record: read-out: CLH. In a few lines:
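Compound at 1 µM final was incubated with human or rat liver microsomes (0.5 mg protein/mL) in Tris buffer at 37 °C, started with NADPH (2 mM). Samples were quenched in cold ACN with indomethacin internal standard at 0, 5, 15 and 30 min (RLM) or 0, 15, 30 and 60 min (HLM) and analysed by HPLC. CLint = first-order degradation rate constant / microsomal protein concentration.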
On the technique in general: Liver microsomes are a subcellular fraction often used to study metabolism.

The next data set relates to Brain. Nature of the data set: Drug uptake in Sprague-Dawley rat brain at 1 mg/kg, po administered as single dose by LC-MS/MS analysis. The class given is ADME, organism-based. The settings on record: in vivo, read-out: Drug uptake. Summed up: (§1)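 Male SD rats got a single 1 mg/kg oral dose in NMP:PEG400:water (5:35:65). Total brain, CSF and plasma levels were then measured.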

The subject of another data set is Plasma. Nature of the data set: Drug uptake in Sprague-Dawley rat plasma at 1 mg/kg, po administered as single dose by LC-MS/MS analysis. Type of data set: ADME, organism-based. The settings on record: read-out: Cp, in vivo. In a few lines:
as §1

Data set [3] can be described thus: AUC (infinity) in Sprague-Dawley rat plasma at 1 mg/kg, po administered as single dose by LC-MS/MS analysis. Set-up: dose 1 mg/kg, time infinity, route oral. Type of data set: ADME, organism-based. In a few lines:
(§2)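 Non-fasted male SD rats (200-250 g, n=3) received a single oral 1 mg/kg dose in NMP:PEG400:water (5:35:65). Femoral-vein blood was sampled pre-dose and at 0.25–24 h. Plasma was extracted with acetonitrile plus internal standard and analysed by LC-MS/MS over a 0.5–2000 ng/mL calibration range.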

The nature of data set [4]: Elimination half life in Sprague-Dawley rat plasma at 1 mg/kg, iv administered as single dose by LC-MS/MS analysis. The settings on record: read-out: beta t1/2 (converted). The class given is ADME, organism-based. Summed up: (§3)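 Male SD rats (200-250 g), not fasted, n=3, given a single 1 mg/kg IV dose in NMP:PEG400:water (5:35:65) via jugular/femoral vein catheters. Blood was taken from pre-dose to 24 h (0.033–24 h). Plasma was protein-precipitated with acetonitrile containing internal standard and quantified by LC-MS/MS against 0.5–2000 ng/mL standards.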

A further data set deals with Cerebrospinal fluid. In words: Drug uptake in Sprague-Dawley rat cerebrospinal fluid at 1 mg/kg, po administered as single dose by LC-MS/MS analysis. The class given is ADME, organism-based. The note with it: in vivo, read-out: Drug uptake. In a few lines:
as §1

Data set [5] in a line: Clearance in Sprague-Dawley rat plasma at 1 mg/kg, iv administered as single dose by LC-MS/MS analysis. The class given is ADME, organism-based. In a few lines:
as §3

Data set [6] is described as follows: Volume of distribution at steady state in Sprague-Dawley rat plasma at 1 mg/kg, iv administered as single dose by LC-MS/MS analysis. The class given is ADME, organism-based. The settings on record: read-out: Vdss. In a few lines:
as §3

Data set [7] is described as follows: AUC (0 to infinity) in Sprague-Dawley rat plasma at 1 mg/kg, iv administered as single dose by LC-MS/MS analysis. Type of data set: ADME, organism-based. Set-up: dose 1 mg/kg, time infinity, route intravenous. In a few lines: as §3
A further data set concerns Rattus norvegicus. In words: Clearance in Sprague-Dawley rat plasma at 1 mg/kg, iv administered as single dose by LC-MS/MS analysis relative to hepatic blood flow. Type of data set: ADME, organism-based. The settings on record: in vivo.
Data set [8] is described as follows: Cmax in Sprague-Dawley rat plasma at 1 mg/kg, po administered as single dose by LC-MS/MS analysis. Type of data set: ADME, organism-based. Set-up: dose 1 mg/kg, route oral. In a few lines:
as §2

Data set [9] is described as follows: Oral bioavailability in Sprague-Dawley rat plasma at 1 mg/kg administered as single dose by LC-MS/MS analysis. The class given is ADME, organism-based. Summed up:
as §2

The nature of data set [10]: Tmax in Sprague-Dawley rat plasma at 1 mg/kg, po administered as single dose by LC-MS/MS analysis. The class given is ADME, organism-based. In a few lines: as §2

In brackets after ≈: the same amount, converted by molar mass.

`Cc1cc(N2CCCC(C(=O)Nc3ccc4c(c3)CCC4)C2)n2ncnc2n1` (centres undefined): in data set [1], the concentration in solution (solubility) was 49 µg/mL (≈ 130 µM). In data set [2], the microsomal CLint at 1 µM came to 67.9 µL/min/mg.
In the case of `Cc1cc([C@@H]2CN(C(=O)c3cc(C)c(F)c(F)c3)CC(F)(F)C2)n2ncnc2n1`, the microsomal CLint at 1 µM in [2] is 52.2 µL/min/mg.
As for `O=C(Nc1ccc2c(c1)CCC2)C1CCCN(c2ccnc3ncnn23)C1` (centres undefined), the solubility (in general, the dissolved amount per volume that the medium holds) in [1] was determined as 47 µg/mL (≈ 130 µM). Besides, the microsomal CLint at 1 µM in [2] was 76.2 µL/min/mg.
As for `Cc1cc([C@H]2CN(C(=O)c3ccc(F)c(Br)c3)CC(F)(F)C2)n2ncnc2n1`, in [2], the microsomal CLint at 1 µM came out at 17.3 µL/min/mg.
`Cc1cc(C2CCCN(C(=O)c3ccc(F)c(C)c3)C2)n2ncnc2n1` (centres undefined): the solubility in [1] was 35 µg/mL (≈ 99 µM). Also, the microsomal CLint at 1 µM in data set [2] turned out to be 33.5 µL/min/mg.
With `COc1ccc(C(=O)N2CCCC(c3cc(C)nc4ncnn34)C2)cc1C` (centres undefined), the solubility in [1] was 36 µg/mL (≈ 98.5 µM). Moreover, the microsomal CLint at 1 µM in data set [2] was found to be 30.2 µL/min/mg.
The molecule `Cc1cc(N2CCCC(C(=O)Nc3ccc4ccccc4c3)C2)n2ncnc2n1` (centres undefined) came in with a solubility in data set [1] of 13 µg/mL (≈ 33.6 µM). The microsomal CLint at 1 µM in data set [2] worked out at 53.4 µL/min/mg.
For `Cc1cc([C@@H]2CN(C(=O)c3ccc(F)c(Br)c3)CC(F)(F)C2)n2ncnc2n1`, the results for the concentration in the data set with Brain, in the data set with Plasma and in the data set on Cerebrospinal fluid were 66 nM, 204 nM and 15 nM, respectively. The AUC(0-inf) (in general, total exposure, with the tail of the curve extrapolated) in data set [3] was found to be 442 ng·h/mL; in [7], 508 ng·h/mL. In addition, in data set [4], the half-life was 60.6 min. In data set [5], the clearance (as a rule, a measure of how efficiently the substance is removed, as volume per time) is 32.8 mL/min/kg. The Vd in data set [6] stood at 0.98 L/kg. The same molecule came in with a CL in the data set with Rattus norvegicus of 50%. Besides, the Cmax (in general, the highest concentration seen after dosing) in data set [8] is 201 ng/mL. For the same molecule, the microsomal CLint at 1 µM in [2] was 25.7 µL/min/mg. Besides, the bioavailability – broadly, dose-corrected exposure relative to a reference, in per cent – in [9] turned out to be 87%. Besides, in [10], the Tmax (usually the time at which the peak concentration occurs) came to 40.2 min.
In [1], `Cc1cc([C@H]2CCCN(C(=O)c3ccc4ccccc4c3)C2)n2ncnc2n1` had a solubility of 37 µg/mL (≈ 99.6 µM). The microsomal CLint at 1 µM in data set [2] is 124 µL/min/mg.
Take `Cc1cc([C@@H]2CN(C(=O)c3ccc(F)c(C4CC4)c3)CC(F)(F)C2)n2ncnc2n1`: the microsomal CLint at 1 µM in data set [2] came to 162 µL/min/mg.
Consider `O=C(Nc1ccc2c(c1)CCC2)C1CCCN(c2cc(C(F)(F)F)nc3ncnn23)C1` (centres undefined), for which the solubility in data set [1] is 29 µg/mL (≈ 67.4 µM). The microsomal CLint at 1 µM in data set [2] came out at 94.1 µL/min/mg.
For `Cc1cc(C2CCCN(C(=O)c3ccc4c(c3)OCC4)C2)n2ncnc2n1` (centres undefined), in data set [1], the solubility turned out to be 36 µg/mL (≈ 99.1 µM). Besides, the microsomal CLint at 1 µM in data set [2] was 21.7 µL/min/mg.
For the molecule `Cc1cc(C2CCCN(C(=O)c3ccc4ncccc4c3)C2)n2ncnc2n1` (centres undefined), the concentration in solution in data set [1] (solubility) came to 47 µg/mL (≈ 126 µM). In addition, the microsomal CLint at 1 µM in data set [2] is 6.3 µL/min/mg.
In the case of `Cc1cc(C2CCCN(C(=O)c3ccc4c(c3)CCC4)C2)n2ncnc2n1` (centres undefined), in data set [1], the concentration in solution (solubility) came to 47 µg/mL (≈ 130 µM). In [2], the microsomal CLint at 1 µM is 83.9 µL/min/mg.
Turning to `Cc1cc([C@@H]2CCCN(C(=O)c3ccc4ccccc4c3)C2)n2ncnc2n1`, in data set [1], the solubility is 37 µg/mL (≈ 99.6 µM). Further, in [2], the microsomal CLint at 1 µM amounted to 41.4 µL/min/mg.
In turn, `COc1cc(Cl)ccc1NC(=O)C1CCCN(c2cc(C)nc3ncnn23)C1` (centres undefined) had a solubility in data set [1] of 45 µg/mL (≈ 112 µM). For the same molecule, in data set [2], the microsomal CLint at 1 µM was 78.9 µL/min/mg.
`Cc1cc(C2CCCN(C(=O)c3ccc4ccccc4c3)C2)n2ncnc2n1` (racemic) returned a solubility in data set [1] of 37 µg/mL (≈ 99.6 µM). The microsomal CLint at 1 µM in [2] was found to be 85.6 µL/min/mg.
For the molecule `COc1ccc(C(=O)N2CC(c3cc(C)nc4ncnn34)CC(F)(F)C2)cc1C` (racemic), the microsomal CLint at 1 µM in data set [2] was determined as 67.7 µL/min/mg.
Turning to `Cc1cc(C2CN(C(=O)c3ccc4ccccc4c3)CC(F)(F)C2)n2ncnc2n1` (racemic), the microsomal CLint at 1 µM in data set [2] came to 78.8 µL/min/mg.

(Values after ChEMBL document CHEMBL4007409, “Design and Synthesis of Novel and Selective Phosphodiesterase 2 (PDE2a) Inhibitors for the Treatment of Memory Disorders” (J Med Chem, 2017).)
